From ChEMBL document CHEMBL1145281, “Potent bombesin-like peptides for GRP-receptor targeting of tumors with 99mTc: a preclinical study” (J Med Chem, 2005)

Columns and labels:
PC-3 = assay: Equilibrium constant of compound for binding to the active sites in human PC-3 cell membranes; assay type: functional
Method in brief: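 Saturation binding of 99mTc/99gTc-labelled peptides in PC-3 membrane homogenates (50 μg protein), 0.06–12 nM total peptide, two triplicate sets for total and nonspecific binding. HEPES pH 7.6 buffer with 1% BSA, 5.5 mM MgCl2, 35 μM bacitracin. 1 h at 37 °C. Nonspecific binding defined with [Tyr4]BB. Kd from Scatchard analysis.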

[1] = molecular target: T1, Gastrin-releasing peptide receptor (Homo sapiens, UniProt P30550); assay: Displacement of [125 I-Tyr4]BB from human gastrin releasing peptide receptor expressed in PC-3 cell membranes
T1 sequence (P30550 whole entry): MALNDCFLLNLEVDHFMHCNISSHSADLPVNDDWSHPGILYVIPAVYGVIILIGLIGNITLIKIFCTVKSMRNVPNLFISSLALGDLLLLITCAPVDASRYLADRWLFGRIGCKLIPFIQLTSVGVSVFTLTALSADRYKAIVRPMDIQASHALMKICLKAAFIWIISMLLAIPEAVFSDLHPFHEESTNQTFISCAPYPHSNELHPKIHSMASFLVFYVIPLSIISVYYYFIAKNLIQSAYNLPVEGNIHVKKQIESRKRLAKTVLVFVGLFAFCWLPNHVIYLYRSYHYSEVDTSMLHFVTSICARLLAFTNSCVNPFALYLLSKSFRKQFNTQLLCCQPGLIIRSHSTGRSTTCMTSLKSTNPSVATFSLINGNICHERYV

[2] = molecular target: T2, Bombesin receptor subtype-3 (Homo sapiens, UniProt P32247); assay: Inhibition of bombesin subtype 3 receptor expressed in human lung carcinoids
T2 sequence (P32247 whole entry): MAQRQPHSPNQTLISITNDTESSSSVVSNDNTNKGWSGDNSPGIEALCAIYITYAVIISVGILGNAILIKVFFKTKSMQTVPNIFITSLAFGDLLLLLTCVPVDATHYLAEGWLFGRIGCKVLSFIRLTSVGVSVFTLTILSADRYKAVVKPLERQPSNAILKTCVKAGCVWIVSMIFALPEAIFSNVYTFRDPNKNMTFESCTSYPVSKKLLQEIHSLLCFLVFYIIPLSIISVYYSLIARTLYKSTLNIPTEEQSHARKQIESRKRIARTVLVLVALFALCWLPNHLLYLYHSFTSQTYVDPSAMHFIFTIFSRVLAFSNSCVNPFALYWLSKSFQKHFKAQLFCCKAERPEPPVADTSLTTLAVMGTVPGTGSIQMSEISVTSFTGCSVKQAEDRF

[3] = molecular target: T1, Gastrin-releasing peptide receptor; assay: Inhibition of gastrin releasing peptide receptor expressed in human prostate cancer cells; assay type: cell-based, Cancer cell lines

IC50 [1]	IC50 [3]	SMILES	Kd (PC-3)	IC50 [2]
0.6 nM	1.3 nM	CCCC[C@H](NC(=O)[C@H](CC(C)C)NC(=O)[C@H](Cc1c[nH]cn1)NC(=O)CNC(=O)[C@@H](NC(=O)[C@H](C)NC(=O)[C@H](Cc1c[nH]c2ccccc12)NC(=O)[C@H](CCC(N)=O)NC(=O)COCC(=O)Nc1ccc(CC(CNCCN)CNCCN)cc1)C(C)C)C(N)=O	0.14 nM	> 100 nM
0.08 nM	0.65 nM	CSCC[C@H](NC(=O)[C@H](CC(C)C)NC(=O)[C@H](Cc1c[nH]cn1)NC(=O)CNC(=O)[C@@H](NC(=O)[C@H](C)NC(=O)[C@H](Cc1c[nH]c2ccccc12)NC(=O)[C@H](CCC(N)=O)NC(=O)COCC(=O)Nc1ccc(CC(CNCCN)CNCCN)cc1)C(C)C)C(N)=O	0.07 nM	37 nM
0.15 nM	1.94 nM	CCCC[C@H](NC(=O)[C@H](CC(C)C)NC(=O)[C@H](Cc1c[nH]cn1)NC(=O)CNC(=O)[C@@H](NC(=O)[C@H](C)NC(=O)[C@H](Cc1c[nH]c2ccccc12)NC(=O)[C@H](CCC(N)=O)NC(=O)[C@H](CC(N)=O)NC(=O)CNC(=O)[C@H](Cc1ccc(O)cc1)NC(=O)[C@H](CCCN=C(N)N)NC(=O)[C@H](CCC(N)=O)NC(=O)[C@@H]1CCCN1C(=O)C(CNCCN)CNCCN)C(C)C)C(N)=O	–	> 100 nM
